Reference: ChEMBL document CHEMBL1139526, “Synthesis, antiviral activity, and mechanism of drug resistance of D- and L-2',3'-didehydro-2',3'-dideoxy-2'-fluorocarbocyclic nucleosides” (J Med Chem, 2005)

Assays:
PBMC [1] = experiment: Effective concentration to inhibit HIV-1 activity in human peripheral blood mononuclear cells; assay type: functional, cell-based
Procedure, shortened: (§1)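 HIV-1 LAI was the reference virus. Human PBM cells were infected in bulk for 1 h at 100 TCID50/1 × 10⁷ cells (flask) or 200 TCID50/6 × 10⁵ cells/well. Cells went into 10-fold serial compound dilutions in RPMI-1640 with 16% FBS, DEAE-dextran and IL-2, 5 days at 37 °C. Read-out was supernatant RT activity ([³H]TTP, poly(rA)·oligo(dT)). EC50 was taken by the median effect method.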

PBMC [2] = experiment: Inhibitory concentration was determined against PHA stimulated human peripheral blood mononuclear cells; assay type: functional, cell-based
Procedure, shortened: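 Uninfected PHA-stimulated PBM cells from healthy HIV/HBV-seronegative donors were isolated by Ficoll-Hypaque and seeded at 5 × 10⁴ cells/well. Cells were incubated 5 days at 37 °C with 10-fold serial dilutions. Read-out was MTT reduction at 570 nm after overnight dye and solubilization. IC50 was taken by median-effect analysis.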

CCRF-CEM = experiment: Inhibitory concentration against CEM cell line; assay type: functional, cell-based; details: Homo sapiens
Procedure, shortened: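 CEM T-lymphoblastoid cells in log phase, 2.5 × 10³ cells/well, were exposed to 10-fold serial dilutions for 4 days at 37 °C and 5% CO₂. MTT was added overnight, then solubilized, with absorbance read at 570 nm. IC50 was taken from median-effect analysis.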

Vero = experiment: Inhibitory concentration against uninfected Vero cells; assay type: functional, cell-based; details: Chlorocebus sabaeus
Procedure, shortened: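 Uninfected Vero cells in log phase, 5 × 10³ cells/well, were exposed to 10-fold serial drug dilutions for 3 days at 37 °C. Viability was read by MTT overnight, solubilized, at 570 nm. IC50 came from the median effect method.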

PBMC [3] = experiment: In vitro effective concentration against HIV-1 in human peripheral blood mononuclear cells; assay type: functional, cell-based; procedure, shortened: as §1
PBMC [4] = experiment: In vitro effective concentration against HBV in human peripheral blood mononuclear cells; assay type: functional, cell-based
PBMC [5] = experiment: Fold increase in ratio of EC50 against HIV-1 M184V to that of EC50 against HIV-1wild type; assay type: functional, Homo sapiens
Procedure, shortened: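 PHA-stimulated human PBM cells infected in bulk for 1 h with the molecular clones HIV-1 xxBru (wild type) or M184Vpitt, then added to 10-fold serial drug dilutions. Cultured 5 days at 37 °C. Supernatant virus was pelleted and its RT activity measured by [3H]TTP incorporation on poly(rA)·oligo(dT). EC50 by the median effect method; fold increase = EC50 M184V / EC50 xxBru.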

PBMC [6] = experiment: (§2) In vitro effective concentration against […] wild type HIV-1 in human peripheral blood mononuclear cells; assay type: functional
Procedure, shortened: (§3)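 Molecular clones were used: wild-type HIV-1 xxBru and lamivudine-resistant HIV-1 M184Vpitt. Human PBM cells were infected in bulk for 1 h, then cultured in 10-fold serial compound dilutions with IL-2 for 5 days at 37 °C. Pelleted supernatant virus was assayed for RT activity, 2 h at 37 °C with [³H]TTP. EC50/EC90 came from median-effect analysis. Fold increase is M184V EC50 over xxBRU EC50.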

PBMC [7] = experiment: In vitro effective concentration against Lamivudine resistant HIV-1 mutant M184V in human peripheral blood mononuclear cells; assay type: functional
PBMC [8] = experiment: as §2; assay type: functional, cell-based; procedure, shortened: as §3
PBMC [9] = test system: PBMC
MT4 = experiment: In vitro effective concentration against HIV-1 in MT-4 cells; assay type: functional, cell-based; details: Homo sapiens

SMILES	EC50 (PBMC [1]) [µM]	IC50 (PBMC [2]) [µM]	IC50 (CCRF-CEM) [µM]	IC50 (Vero) [µM]	EC50 (PBMC [3]) [µM]	further results
Cc1cn([C@@H]2C[C@H](CO)C=C2F)c(=O)[nH]c1=O	> 100	> 100	> 100	> 100	–	–
Cc1cn([C@H]2C[C@H](N=[N+]=[N-])[C@@H](CO)O2)c(=O)[nH]c1=O [ZIDOVUDINE]	0.0018	> 100	–	–	–	–
Cc1cn([C@H]2C[C@@H](CO)C=C2F)c(=O)[nH]c1=O	> 100	> 100	> 100	> 100	–	–
Nc1ccn([C@@H]2O[C@H](CO)C=C2F)c(=O)n1	–	–	–	–	0.51	EC50 (PBMC [4]): 0.8 µM
Nc1ncnc2c1ncn2[C@H]1C[C@@H](CO)C=C1F	0.77	> 100	> 100	> 100	–	Fold increase (PBMC [5]): 98; EC90 (PBMC [6]): 8.34 µM; EC90 (PBMC [7]): > 100 µM; EC50 (PBMC [8]): 0.77 µM; EC50 (PBMC [9]): 75.3 µM
Nc1nc(O)c2ncn([C@H]3C[C@@H](CO)C=C3F)c2n1	> 100	> 100	> 100	> 100	–	–
Nc1ccn([C@@H]2C[C@H](CO)C=C2F)c(=O)n1	> 100	> 100	> 100	> 100	–	–
Nc1ccn([C@@H]2CS[C@H](CO)O2)c(=O)n1 [LAMIVUDINE]	–	–	–	–	–	EC90 (PBMC [6]): 0.25 µM; EC50 (PBMC [8]): 0.027 µM
Nc1nc(=O)n([C@H]2C=C(F)C(CO)O2)cc1F (single isomer, unassigned)	–	–	–	–	0.82	–
Nc1nc(=O)n([C@@H]2O[C@H](CO)C=C2F)cc1F	–	–	–	–	0.17	EC50 (PBMC [4]): 0.22 µM
Nc1nc(O)c2ncn([C@@H]3C[C@H](CO)C=C3F)c2n1	37.8	> 100	> 100	> 100	37.8	–
Nc1ccn([C@H]2C=C(F)[C@@H](CO)S2)c(=O)n1	–	–	–	–	0.12	–
O=c1ccn([C@@H]2C[C@H](CO)C=C2F)c(=O)[nH]1	> 100	> 100	> 100	> 100	–	–
Nc1ncnc2c1ncn2[C@@H]1O[C@H](CO)C=C1F	–	–	–	–	1.5	EC50 (PBMC [4]): 1.7 µM
OC[C@H]1C=C(F)[C@@H](n2cnc3c(O)ncnc32)C1	> 100	> 100	91.3	> 100	–	–
OC[C@@H]1C=C(F)[C@H](n2cnc3c(O)ncnc32)C1	> 100	> 100	> 100	> 100	–	–
Nc1nc2c(ncn2[C@H]2C=C[C@@H](CO)C2)c(=O)[nH]1 [CARBOVIR]	–	–	–	–	0.55	IC50 (MT4): 4.6 µM
Nc1ccn([C@H]2C[C@@H](CO)C=C2F)c(=O)n1	37.7	> 100	> 100	> 100	–	–
Nc1ncnc2c1ncn2[C@H]1C=C(F)C(CO)O1 (single isomer, unassigned)	–	–	–	–	4.4	–
Nc1nc(=O)n([C@H]2C=C(F)[C@@H](CO)S2)cc1F	–	–	–	–	0.15	–
Nc1ccn([C@@H]2S[C@H](CO)C=C2F)c(=O)n1	–	–	–	–	1.3	–
O=c1ccn([C@H]2C[C@@H](CO)C=C2F)c(=O)[nH]1	> 100	> 100	> 100	> 100	–	–
Nc1ncnc2c1ncn2[C@@H]1C[C@H](CO)C=C1F	72.8	> 100	> 100	> 100	72.8	–
